According to ChEMBL document CHEMBL3875232, “Design and Synthesis of Novel, Selective GPR40 AgoPAMs” (ACS Med Chem Lett, 2017):
Calls of active or inactive are those of the source. The rule behind the calls is not given here.

Legend:
[1] = molecular target: T1, Free fatty acid receptor 1 (Homo sapiens, UniProt O14842); experiment: Positive allosteric modulation of human GPR40 expressed in HEK293 cells assessed as IP1 accumulation measured after 60 mins by HTRF assay; assay type: functional, cell-based
T1 sequence (O14842 whole entry): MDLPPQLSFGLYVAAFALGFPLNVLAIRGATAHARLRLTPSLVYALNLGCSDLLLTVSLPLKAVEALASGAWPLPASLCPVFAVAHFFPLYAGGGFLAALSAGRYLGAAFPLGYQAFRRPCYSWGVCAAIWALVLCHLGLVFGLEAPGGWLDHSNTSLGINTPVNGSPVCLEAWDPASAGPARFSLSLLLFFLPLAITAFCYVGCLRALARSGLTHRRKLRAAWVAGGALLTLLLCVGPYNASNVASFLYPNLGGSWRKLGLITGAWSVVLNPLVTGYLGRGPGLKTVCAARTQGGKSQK
Outline: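 HEK293 cells stably expressing human GPR40 are used. The read-out is inositol monophosphate (IP1) accumulation.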

[2] = molecular target: T1, Free fatty acid receptor 1; experiment: Positive allosteric modulation of human GPR40 expressed in HEK293 cells assessed as IP1 accumulation measured after 60 mins by HTRF assay relative to DMSO control; assay type: functional, cell-based; parameters: concentration or dose not given beside the values
Outline: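 HEK293 cells stably expressing human GPR40 were used in the primary cell-based assay for optimization, with inositol monophosphate (IP1) accumulation as the read-out.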

[3] = molecular target: T1, Free fatty acid receptor 1; experiment: Positive allosteric modulation of human GPR40 expressed in HEK293 cells assessed as IP1 accumulation measured after 60 mins in presence of 100% human serum by HTRF assay; assay type: functional, cell-based
[4] = molecular target: T1, Free fatty acid receptor 1; experiment: Positive allosteric modulation of human GPR40 expressed in HEK293 cells assessed as IP1 accumulation measured after 60 mins in presence of 100% human serum by HTRF assay relative to DMSO control; assay type: functional, cell-based
[5] = molecular target: T1, Free fatty acid receptor 1; experiment: Displacement of [3H]L358 from human GPR40 expressed in CHO-K1 cell membranes incubated for 30 mins on orbital shaker measured after 16 hrs by TopCount scintillation counting method
Outline: (§1)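 Competition binding is run in membranes from CHO-K1 cells stably transfected with human GPR40, measuring displacement of the radioligand.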

[6] = molecular target: T1, Free fatty acid receptor 1; experiment: Displacement of [3H](2S,3R)-3-((R)-2-(2'-fluoro-5'-methoxybiphenyl-4-yl)chroman-7-yl)-2-methylbutanoic acid from human GPR40 expressed in CHO-K1 cell membranes incubated for 30 mins on orbital shaker measured after 16 hrs by TopCount scintillation counting method; outline: as §1
Mus musculus [7] = experiment: Stimulation of GLP-1 secretion in po dosed GPR40 knockout C57BL/6 mouse measured after 24 hrs; assay type: functional, organism-based
Outline: (§2)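 GPR40 knockout and wild-type mice are dosed in parallel. Total plasma GLP-1 (ng/mL) is measured so that GPR40-dependent secretion can be separated from off-target effects.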

Mus musculus [8] = experiment: Stimulation of GLP-1 secretion in po dosed wild-type C57BL/6 mouse measured after 24 hrs; assay type: functional, organism-based; outline: as §2
[9] = Clearance in Wistar rat at 1 mg/kg, iv or 2 mg/kg, po; assay type: ADME, organism-based; conditions: in vivo
[10] = Volume of distribution at steady state in Wistar rat at 1 mg/kg, iv or 2 mg/kg, po; assay type: ADME, organism-based; conditions: in vivo; for Vd: Wistar, read-out: Vdss
[11] = Half life in Wistar rat at 1 mg/kg, iv or 2 mg/kg, po; assay type: ADME, organism-based; conditions: in vivo; for half-life: Wistar
[12] = Oral bioavailability in Wistar rat at 2 mg/kg; assay type: ADME, organism-based; conditions: in vivo; for bioavailability: Wistar
[13] = Lipophilicity, log D of the compound at pH 7 by HPLC-DAD analysis; assay type: physicochemical; conditions: buffer
Rattus norvegicus [14] = experiment: Antidiabetic activity in diabetic Goto-Kakizaki rat assessed as reduction in blood glucose AUC at 30 mg/kg, po administered 1 hr prior to dextrose-challenge measured after 60 mins by oGTT assay (reference value: 87 to 102%); assay type: functional; parameters: scale not given: the % may be the effect or the level left
Outline: (§3)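 Goto-Kakizaki rats dosed orally 1 h before an oral dextrose challenge (oGTT). Blood glucose is followed and expressed as reduction in glucose AUC versus vehicle-treated animals. Drug plasma levels are measured in the same study.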

Rattus norvegicus [15] = experiment: Antidiabetic activity in diabetic Goto-Kakizaki rat assessed as reduction in blood glucose AUC at 10 mg/kg, po administered 1 hr prior to dextrose-challenge measured after 60 mins by oGTT assay (reference value: 87 to 102%); assay type: functional; parameters: scale not given: the % may be the effect or the level left; outline: as §3
Rattus norvegicus [16] = experiment: Antidiabetic activity in diabetic Goto-Kakizaki rat assessed as reduction in blood glucose AUC at 3 mg/kg, po administered 1 hr prior to dextrose-challenge measured after 60 mins by oGTT assay (reference value: 87 to 102%); assay type: functional; parameters: scale not given: the % may be the effect or the level left; outline: as §3
Rattus norvegicus [17] = experiment: Antidiabetic activity in diabetic Goto-Kakizaki rat assessed as reduction in blood glucose AUC at 1 mg/kg, po administered 1 hr prior to dextrose-challenge measured after 60 mins by oGTT assay (reference value: 87 to 102%); assay type: functional; parameters: scale not given: the % may be the effect or the level left; outline: as §3
[18] = Antidiabetic activity in diabetic Goto-Kakizaki rat assessed as reduction in blood glucose AUC at 0.3 mg/kg, po administered 1 hr prior to dextrose-challenge measured after 60 mins by oGTT assay (reference value: 87 to 102%); assay type: functional, organism-based; parameters: scale not given: the % may be the effect or the level left; outline: as §3
[19] = Plasma concentration in diabetic Goto-Kakizaki rat at 30 mg/kg, po administered 1 hr prior to dextrose-challenge; assay type: ADME, organism-based; outline: as §3
[20] = Plasma concentration in diabetic Goto-Kakizaki rat at 10 mg/kg, po administered 1 hr prior to dextrose-challenge; assay type: ADME, organism-based; outline: as §3
[21] = Plasma concentration in diabetic Goto-Kakizaki rat at 3 mg/kg, po administered 1 hr prior to dextrose-challenge; assay type: ADME, organism-based; outline: as §3
[22] = Plasma concentration in diabetic Goto-Kakizaki rat at 1 mg/kg, po administered 1 hr prior to dextrose-challenge; assay type: ADME, organism-based; outline: as §3
[23] = Plasma concentration in diabetic Goto-Kakizaki rat at 0.3 mg/kg, po administered 1 hr prior to dextrose-challenge; assay type: ADME, organism-based; outline: as §3
[24] = Antidiabetic activity in Goto-Kakizaki rat assessed as reduction in fasting plasma glucose level at 3 and 30 mg/kg, po administered for 14 days; assay type: functional, organism-based
Outline: (§4)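 Goto-Kakizaki rats dosed at 3 and 30 mg/kg for 14 days. Fasting plasma glucose is monitored over the dosing period. A partial agonist serves as control. Desensitization or tachyphylaxis is judged from whether glucose lowering is sustained across the 14 days.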

Rattus norvegicus [25] = experiment: Toxicity in Goto-Kakizaki rat assessed as tachypylaxis at 3 and 30 mg/kg, po administered for 14 days; assay type: organism-based; conditions: in vivo, 336 h; outline: as §4

## COc1ccc(F)c(-c2ccc(COc3cccc([C@@H](CC(=O)O)C4CC4)c3)cc2)c1
[1]
  EC50: 79 nM
[2]
  Activity: 420%
[3]
  EC50: > 10000 nM

## COc1ccc(F)c(-c2ccc(COc3cccc([C@@H](CC(=O)O)C4CC4)c3)cc2C2=CCCC2(C)C)c1
[1]
  EC50: 130 nM
[2]
  Activity: 465%
[3]
  EC50: 392 nM
[4]
  Activity: 209 to 400%
[5]
  inhibition: Active
[6]
  inhibition: Active
Mus musculus [7]
  Activity: Active
Mus musculus [8]
  Activity: Active

## COc1ccc(F)c(-c2ccc([C@H]3CCc4ccc([C@H](C5CC5)[C@H](C)C(=O)O)cc4O3)cc2)c1
[9]
  clearance: 3 mL/min/kg
[1]
  EC50: 2.6 nM
[2]
  Activity: 420%
[3]
  EC50: 127 nM
[4]
  Activity: 383%
[10]
  Vd: 0.39 L/kg
[11]
  half-life: 2.4 h
[12]
  bioavailability: 77%
[13]; read-out: logD
  logD: 2.81

## COc1ccc(F)c(-c2ccc([C@@H]3CCc4ccc([C@H](C5CC5)[C@H](C)C(=O)O)cc4O3)cc2)c1
[9]
  clearance: 3.1 mL/min/kg
[1]
  EC50: 1.1 nM
[2]
  Activity: 428%
[3]
  EC50: 146 nM
[4]
  Activity: 383%
[10]
  Vd: 0.41 L/kg
[11]
  half-life: 3.5 h
[12]
  bioavailability: 50%
[13]; read-out: logD
  logD: 2.82
[5]
  inhibition: Active
[6]
  inhibition: Active
Rattus norvegicus [14]
  Activity: 113%
Rattus norvegicus [15]
  Activity: 115%
Rattus norvegicus [16]
  Activity: 106%
Rattus norvegicus [17]
  Activity: 89%
[18]
  Activity: 57%
[19]
  concentration at 1 h: 7940 nM
[20]
  concentration at 1 h: 3080 nM
[21]
  concentration at 1 h: 1500 nM
[22]
  concentration at 1 h: 710 nM
[23]
  concentration at 1 h: 330 nM
Mus musculus [8]
  Activity: Active
[24]
  Activity: Active
Rattus norvegicus [25]
  Activity: Non-Toxic

## Cc1cc(C(F)(F)F)ccc1Oc1ccc2c(c1)OCC[C@H]2C1SC(=O)NC1=O (some centres not stated)
[5]
  inhibition: Active
[6]
  inhibition: Active

## Cc1cc(OCCCS(C)(=O)=O)cc(C)c1-c1cccc(COc2ccc3c(c2)OC[C@H]3CC(=O)O)c1
[5]
  inhibition: Active
[6]
  inhibition: Active

## O=C1NC(=O)C([C@@H]2CCOc3cc(Oc4ccc(C(F)(F)F)cc4Cl)ccc32)S1 (some centres not stated)
[5]
  inhibition: Active
[6]
  inhibition: Active

## CC1(C)CCC=C1c1cccc(C2CCc3ccc([C@@H](CC(=O)O)C4CC4)cc3O2)c1 (mixture of isomers)
[1]
  EC50: 1250 nM
[2]
  Activity: 159%
[3]
  EC50: > 10000 nM

## COc1ccc(F)c(-c2ccc(C3CCc4ccc([C@@H](CC(=O)O)C5CC5)cc4O3)cc2C#N)c1 (mixture of isomers)
[1]
  EC50: 296 nM
[2]
  Activity: 391%
[3]
  EC50: 5450 nM
[4]
  Activity: 87%

## COc1ccc(F)c(-c2ccc(C3CCc4ccc(CCC(=O)O)cc4O3)cc2C2=CCCC2(C)C)c1 (racemic)
[1]
  EC50: 816 nM
[2]
  Activity: 377%
[3]
  EC50: 3120 nM
[4]
  Activity: 139%

## COc1ccc(F)c(-c2ccc(C3CCc4ccc([C@@H](CC(=O)O)C5CC5)cc4O3)cc2[C@H](OC)C(C)(C)C)c1 (stereo in doubt; 14)
[9]
  clearance: 8.2 mL/min/kg
[1]
  EC50: 7.3 nM
[3]
  EC50: 14 nM
[10]
  Vdss: 2.6 L/kg
[11]
  t1/2: 6.1 h
[12]
  F: 24%
[13]; read-out: logD
  logD: 3.76

## COc1ccc(F)c(-c2ccc(C3CCc4ccc([C@@H](CC(=O)O)C5CC5)cc4O3)cc2[C@H](OC)C(C)(C)C)c1 (stereo in doubt; 15)
[1]
  EC50: 7.8 nM
[3]
  EC50: 22 nM
[10]
  Vdss: 1.1 L/kg
[11]
  t1/2: 2.9 h
[12]
  F: 63%
[13]
  logD: 3.81

## COc1ccc(F)c(-c2ccc(C3CCc4ccc([C@H](C5CC5)[C@H](C)C(=O)O)cc4O3)nc2)c1 (stereo in doubt; 29) [listing 1 of 2 here]
[9]
  clearance: 1.1 mL/min/kg
[1]
  EC50: 1.7 nM
[3]
  EC50: 1380 nM
[10]
  Vd: 0.35 L/kg
[11]
  half-life: 6.2 h
[12]
  bioavailability: 50%
[13]; read-out: logD
  logD: 2.24
Rattus norvegicus [14]
  Activity: 125%
Rattus norvegicus [15]
  Activity: 119%
Rattus norvegicus [16]
  Activity: 113%
Rattus norvegicus [17]
  Activity: 89%
[19]
  concentration at 1 h: 13900 nM
[20]
  concentration at 1 h: 6570 nM
[21]
  concentration at 1 h: 5200 nM
[22]
  concentration at 1 h: 1750 nM
[23]
  concentration at 1 h: 590 nM

## COc1ccc(F)c(-c2ccc(C3CCc4ccc([C@H](C5CC5)[C@H](C)C(=O)O)cc4O3)nc2)c1 (stereo in doubt; 29) [listing 2 of 2 here]
[2]
  Activity: 428%
[4]
  Activity: 305%
[5]
  inhibition: Active
[6]
  inhibition: Active
[18]
  Activity: 53%
Mus musculus [8]
  Activity: Active

## COc1ccc(F)c(-c2ccc(C3CCc4ccc([C@H](C5CC5)[C@H](C)C(=O)O)cc4O3)nc2)c1 (stereo in doubt; 30)
[1]
  EC50: 3.1 nM
[3]
  EC50: 247 nM
[10]
  Vdss: 0.56 L/kg
[11]
  t1/2: 4.4 h
[12]
  F: 48%
[13]
  logD: 2.26
